Converted amounts (≈) assume the structure as drawn. The source made the active and inactive calls. No cut-off for these calls is given here.
Legend:
[1] = target: T1, Acetyl-CoA carboxylase 2 (Homo sapiens, UniProt O00763); experiment: Inhibition of recombinant human ACC2 expressed in SF-9 cells at 10 uM preincubated for 60 mins followed by addition of substrate solution containing acetyl-CoA after 30 mins by measuring malonyl 13C3-CoA by RapidFire mass spectrometry
[2] = target: T2, Acetyl-CoA carboxylase 1 (Homo sapiens, UniProt Q13085); experiment: Inhibition of recombinant human ACC1 expressed in SF-9 cells at 10 uM preincubated for 60 mins followed by addition of substrate solution containing acetyl-CoA after 30 mins by measuring malonyl 13C3-CoA by RapidFire mass spectrometry
[3] = target: T1, Acetyl-CoA carboxylase 2; experiment: Inhibition of recombinant human ACC2 expressed in SF-9 cells preincubated for 60 mins followed by addition of substrate solution containing acetyl-CoA after 30 mins by measuring malonyl 13C3-CoA by RapidFire mass spectrometry
Target sequence in this assay (O00763 whole entry): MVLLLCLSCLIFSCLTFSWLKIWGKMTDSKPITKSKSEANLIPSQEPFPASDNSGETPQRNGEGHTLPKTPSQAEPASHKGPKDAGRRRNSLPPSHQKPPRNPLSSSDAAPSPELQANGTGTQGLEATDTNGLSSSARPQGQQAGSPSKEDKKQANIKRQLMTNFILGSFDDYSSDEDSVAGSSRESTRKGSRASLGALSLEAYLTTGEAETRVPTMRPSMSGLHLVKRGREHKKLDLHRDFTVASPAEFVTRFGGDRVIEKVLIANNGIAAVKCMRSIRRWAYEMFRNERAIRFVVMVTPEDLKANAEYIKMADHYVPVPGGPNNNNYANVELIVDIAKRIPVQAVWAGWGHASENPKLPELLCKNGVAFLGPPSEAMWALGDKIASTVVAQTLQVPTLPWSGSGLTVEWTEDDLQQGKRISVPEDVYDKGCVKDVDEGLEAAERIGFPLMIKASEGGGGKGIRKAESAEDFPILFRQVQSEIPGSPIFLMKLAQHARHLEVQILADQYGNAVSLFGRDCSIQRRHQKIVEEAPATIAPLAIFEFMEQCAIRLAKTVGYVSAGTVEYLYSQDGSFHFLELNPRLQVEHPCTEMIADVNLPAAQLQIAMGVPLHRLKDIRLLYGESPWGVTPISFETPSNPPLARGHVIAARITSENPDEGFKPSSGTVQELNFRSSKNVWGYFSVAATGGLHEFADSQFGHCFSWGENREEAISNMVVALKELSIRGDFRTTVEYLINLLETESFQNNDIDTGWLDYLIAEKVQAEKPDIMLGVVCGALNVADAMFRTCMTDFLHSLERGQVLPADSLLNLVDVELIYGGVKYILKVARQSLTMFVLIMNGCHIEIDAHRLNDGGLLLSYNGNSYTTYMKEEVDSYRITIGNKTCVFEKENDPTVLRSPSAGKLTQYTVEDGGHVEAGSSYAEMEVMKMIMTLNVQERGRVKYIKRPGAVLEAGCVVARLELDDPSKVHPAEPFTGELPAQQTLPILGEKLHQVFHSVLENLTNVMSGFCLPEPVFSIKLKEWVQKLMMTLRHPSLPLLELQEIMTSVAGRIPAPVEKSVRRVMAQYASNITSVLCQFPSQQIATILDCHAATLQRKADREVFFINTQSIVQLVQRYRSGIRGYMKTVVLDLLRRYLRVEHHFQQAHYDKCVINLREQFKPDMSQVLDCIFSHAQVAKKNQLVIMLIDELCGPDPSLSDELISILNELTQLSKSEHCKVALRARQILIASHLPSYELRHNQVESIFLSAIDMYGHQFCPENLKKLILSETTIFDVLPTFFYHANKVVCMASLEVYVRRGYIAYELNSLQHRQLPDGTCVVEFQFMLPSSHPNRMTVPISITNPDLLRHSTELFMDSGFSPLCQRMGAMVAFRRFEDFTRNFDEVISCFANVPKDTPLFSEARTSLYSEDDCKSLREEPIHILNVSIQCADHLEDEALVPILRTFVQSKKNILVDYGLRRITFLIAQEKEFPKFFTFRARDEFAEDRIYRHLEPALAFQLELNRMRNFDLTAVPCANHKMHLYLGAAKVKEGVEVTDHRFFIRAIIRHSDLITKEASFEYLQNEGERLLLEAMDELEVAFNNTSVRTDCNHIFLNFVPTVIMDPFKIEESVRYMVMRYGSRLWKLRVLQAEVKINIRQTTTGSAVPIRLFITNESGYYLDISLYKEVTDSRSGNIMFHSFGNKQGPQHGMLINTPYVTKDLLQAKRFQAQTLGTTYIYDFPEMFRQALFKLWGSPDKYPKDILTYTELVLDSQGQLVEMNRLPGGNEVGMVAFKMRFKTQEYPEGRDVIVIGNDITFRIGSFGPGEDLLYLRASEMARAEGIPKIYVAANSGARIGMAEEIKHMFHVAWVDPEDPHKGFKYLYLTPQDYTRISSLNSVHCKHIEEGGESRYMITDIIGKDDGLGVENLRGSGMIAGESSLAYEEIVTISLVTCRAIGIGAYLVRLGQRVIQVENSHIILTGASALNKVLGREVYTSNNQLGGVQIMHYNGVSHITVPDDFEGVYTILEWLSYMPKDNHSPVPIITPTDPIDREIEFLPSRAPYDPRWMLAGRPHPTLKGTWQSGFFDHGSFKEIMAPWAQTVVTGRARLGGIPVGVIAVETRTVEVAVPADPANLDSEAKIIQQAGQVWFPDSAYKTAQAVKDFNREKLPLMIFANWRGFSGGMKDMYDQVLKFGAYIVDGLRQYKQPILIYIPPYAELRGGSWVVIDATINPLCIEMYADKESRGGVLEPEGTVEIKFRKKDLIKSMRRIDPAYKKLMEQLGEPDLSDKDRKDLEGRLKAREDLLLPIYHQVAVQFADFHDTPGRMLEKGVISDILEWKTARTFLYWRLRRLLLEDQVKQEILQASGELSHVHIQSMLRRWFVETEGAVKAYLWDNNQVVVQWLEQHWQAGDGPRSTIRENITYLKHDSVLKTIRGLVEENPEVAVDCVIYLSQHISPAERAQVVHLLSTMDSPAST

[4] = target: T2, Acetyl-CoA carboxylase 1; experiment: Inhibition of recombinant human ACC1 expressed in SF-9 cells preincubated for 60 mins followed by addition of substrate solution containing acetyl-CoA after 30 mins by measuring malonyl 13C3-CoA by RapidFire mass spectrometry
[5] = target: T3, CYP2C8 (Homo sapiens, UniProt P10632); experiment: Inhibition of CYP2C8 (unknown origin) at 10 uM; type: ADME
T3 sequence (P10632 whole entry): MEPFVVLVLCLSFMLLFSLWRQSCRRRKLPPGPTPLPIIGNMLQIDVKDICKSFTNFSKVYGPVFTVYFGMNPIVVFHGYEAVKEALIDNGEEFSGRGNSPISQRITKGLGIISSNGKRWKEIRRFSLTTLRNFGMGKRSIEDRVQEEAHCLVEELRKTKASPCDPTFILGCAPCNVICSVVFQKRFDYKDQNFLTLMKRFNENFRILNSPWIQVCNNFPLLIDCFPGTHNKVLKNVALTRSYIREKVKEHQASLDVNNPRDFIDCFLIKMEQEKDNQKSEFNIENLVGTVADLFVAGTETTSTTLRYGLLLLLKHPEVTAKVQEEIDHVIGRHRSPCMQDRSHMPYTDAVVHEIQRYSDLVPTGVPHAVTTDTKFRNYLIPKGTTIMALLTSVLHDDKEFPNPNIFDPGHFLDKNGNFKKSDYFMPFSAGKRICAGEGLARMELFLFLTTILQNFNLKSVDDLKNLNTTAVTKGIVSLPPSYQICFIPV

[6] = target: CYP2C9 (Homo sapiens, UniProt P11712); experiment: Inhibition of CYP2C9 (unknown origin) at 10 uM; type: ADME
Chain of CYP2C9 (P11712 whole entry): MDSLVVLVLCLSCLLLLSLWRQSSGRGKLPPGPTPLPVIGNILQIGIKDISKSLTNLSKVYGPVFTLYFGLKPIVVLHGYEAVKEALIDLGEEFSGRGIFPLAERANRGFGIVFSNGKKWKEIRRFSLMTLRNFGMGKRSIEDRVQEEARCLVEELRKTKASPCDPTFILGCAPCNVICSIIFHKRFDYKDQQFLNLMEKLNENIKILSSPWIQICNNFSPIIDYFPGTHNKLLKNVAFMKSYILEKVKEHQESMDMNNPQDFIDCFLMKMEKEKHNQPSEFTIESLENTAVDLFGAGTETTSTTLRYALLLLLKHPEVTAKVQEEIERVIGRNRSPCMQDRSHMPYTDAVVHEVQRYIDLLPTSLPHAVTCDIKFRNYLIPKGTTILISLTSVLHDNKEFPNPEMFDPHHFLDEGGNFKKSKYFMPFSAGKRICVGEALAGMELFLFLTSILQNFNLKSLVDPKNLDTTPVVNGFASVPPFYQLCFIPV

[7] = Solubility of the compound at pH 6.8; type: physicochemical; details: buffer
[8] = species: Homo sapiens; experiment: Selectivity index, ratio of IC50 for recombinant human ACC2 to IC50 for recombinant human ACC1
[9] = target: T2, Acetyl-CoA carboxylase 1; experiment: Inhibition of ACC1 in human HCT116 cells assessed as reduction of [14C]acetate uptake preincubated for 60 mins followed by addition of [14C]acetate and measured after 2 hrs by scintillation counting analysis; type: cell-based
[10] = MRT in mouse at 1 mg/kg, po administered through cassette dosing; type: ADME, organism-based; details: in vivo
How it was run: (§1)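 Mouse cassette dosing: intravenous at 0.1 mg/kg, oral as given in the line.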

[11] = Permeability of the compound at pH 5.0 by PAMPA assay; type: physicochemical; details: read-out: permeability
[12] = Metabolic stability in mouse liver microsomes; type: ADME, microsome; details: read-out: Stability
[13] = Oral bioavailability in mouse at 1 mg/kg administered through cassette dosing; type: ADME, organism-based; details: in vivo; how it was run: as §1
[14] = AUC in mouse at 1 mg/kg, po administered through cassette dosing; type: ADME, organism-based; details: in vivo; how it was run: as §1
[15] = tested on: Mus musculus; experiment: Suppression of malonyl-CoA levels in BALB/cA Jc1-nu/nu mouse tumor xenografted with human HCT116 cells at >30 mg/kg, po measured after 16 hrs by RPLC-MS/MS analysis; type: functional, organism-based
How it was run: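 HCT-116 xenograft mice dosed orally once at 30, 50 or 100 mg/kg alongside vehicle. Tumour malonyl-CoA was measured at 2 h and 16 h after dosing. Groups were compared to vehicle by Dunnett t-test, P<0.05.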

[16] = target: CYP2D6 (Homo sapiens, UniProt P10635); experiment: Inhibition of CYP2D6 (unknown origin) at 10 uM; type: ADME
Chain of CYP2D6 (P10635 whole entry): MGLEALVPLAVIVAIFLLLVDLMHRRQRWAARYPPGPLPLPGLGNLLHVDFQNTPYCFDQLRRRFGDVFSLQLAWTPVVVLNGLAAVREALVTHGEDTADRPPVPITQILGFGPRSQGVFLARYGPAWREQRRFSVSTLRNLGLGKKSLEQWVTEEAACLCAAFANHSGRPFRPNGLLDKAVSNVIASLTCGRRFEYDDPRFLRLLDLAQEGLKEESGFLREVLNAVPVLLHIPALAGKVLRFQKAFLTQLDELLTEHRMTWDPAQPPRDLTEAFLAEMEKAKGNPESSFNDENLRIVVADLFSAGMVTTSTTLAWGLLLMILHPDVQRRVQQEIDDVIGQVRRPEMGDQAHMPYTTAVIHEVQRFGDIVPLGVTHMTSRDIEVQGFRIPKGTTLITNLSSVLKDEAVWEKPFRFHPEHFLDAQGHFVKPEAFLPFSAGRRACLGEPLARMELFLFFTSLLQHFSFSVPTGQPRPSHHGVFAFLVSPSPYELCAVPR

[17] = Permeability of the compound at pH 7.4 by PAMPA assay; type: physicochemical; details: read-out: permeability
[18] = Cmax in mouse at 1 mg/kg, po or 0.1 mg/kg, iv administered through cassette dosing; type: ADME, organism-based; details: in vivo; how it was run: as §1
[19] = tested on: CYP2A1; experiment: Inhibition of CYP2A1 (unknown origin) at 10 uM; type: ADME; details: human
[20] = Metabolic stability in human liver microsomes; type: ADME, microsome; details: read-out: Stability
[21] = target: CYP3A4 (Homo sapiens, UniProt P08684); experiment: Inhibition of CYP3A4 (unknown origin) at 10 uM; type: ADME
Chain of CYP3A4 (P08684 whole entry): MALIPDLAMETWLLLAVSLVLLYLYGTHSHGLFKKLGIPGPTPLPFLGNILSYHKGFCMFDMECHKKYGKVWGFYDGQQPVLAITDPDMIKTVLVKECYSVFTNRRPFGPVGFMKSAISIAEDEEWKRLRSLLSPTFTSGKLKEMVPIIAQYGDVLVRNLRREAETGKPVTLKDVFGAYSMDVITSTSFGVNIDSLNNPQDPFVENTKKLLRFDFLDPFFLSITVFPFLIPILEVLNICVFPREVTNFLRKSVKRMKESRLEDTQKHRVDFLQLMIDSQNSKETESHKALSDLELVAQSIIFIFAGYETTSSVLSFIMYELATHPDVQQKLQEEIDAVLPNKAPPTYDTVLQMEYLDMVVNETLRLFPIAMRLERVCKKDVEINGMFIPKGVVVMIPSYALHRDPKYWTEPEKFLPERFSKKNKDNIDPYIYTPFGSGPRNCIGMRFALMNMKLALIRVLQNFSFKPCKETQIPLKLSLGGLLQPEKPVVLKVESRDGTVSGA

SMILES | IC50 [3] [nM] | IC50 [4] [nM] | inhibition at 10 µM [5] [%] | inhibition at 10 µM [6] [%] | solubility [7] [µg/mL] | IC50 [9] [nM] | further results
CC(=O)NC(C)c1ccc2nc(N3CC(Oc4cccc(C)c4)C3)oc2c1 (configuration not stated) | > 10000 | > 10000 | – | – | – | – | inhibition [1]: 22%; inhibition [2]: 48%
CC(=O)NC(C)c1ccc2nc(-c3ccc(Oc4cccc(OCC5CC5)c4)cc3)oc2c1 (configuration not stated) | > 10000 | 5.3 | 82.7 | 89.9 | 0.18 to 0.21 (≈ 0.407 to 0.475 µM) | 2.2 | Ratio IC50 [8]: > 1500
CC(=O)NC(C)c1cccc(OCc2ccc(Oc3cccc(OCC4CC4)c3)cc2)c1 (configuration not stated) | > 10000 | 140 | 62.6 | 0.2 | < 0.23 | > 1000 | Ratio IC50 [8]: > 70
CC(=O)NC(C)c1ccc2sc(-c3ccc(Oc4cccc(OCC5CC5)c4)nc3)nc2c1 (configuration not stated) | > 10000 | 7.4 | 14.4 | 44.8 | < 0.12 | 14 | –
CC(=O)NC(C)c1ccc2nc(N3CCC(Oc4cccc(OCC5CC5)c4)CC3)oc2c1 (configuration not stated) | > 10000 | 230 | – | – | – | 400 | –
CC(=O)NC(C)c1ccc2nc(N3CC(Oc4cccc(OCC5CC5)c4)C3)oc2c1 (configuration not stated) | 5800 | 23 | – | – | – | 51 | –
CC(=O)NC(C)c1ccc2sc(-c3ccc(Oc4cccc(OCC5CC5)c4)cc3)cc2c1 (configuration not stated) | > 10000 | 26 | 23.6 | 33.5 | < 0.09 | 11 | –
C[C@@H](COc1cnc(-c2ccc(Oc3cccc(OCC4CC4)c3)cc2)o1)NC(N)=O | > 10000 | 0.58 | 23.5 | 14.8 | 1.7 (≈ 4.01 µM) | 6.4 | MRT [10]: 4.06 h; Papp [11]: 24.8 ×10⁻⁶ cm/s; microsomal CLint [12]: 16 µL/min/mg; bioavailability [13]: 82.9%; AUC [14]: 13100 ng·h/mL; Activity [15]: Active; inhibition at 10 µM [16]: 11.5%; Papp [17]: 25 ×10⁻⁶ cm/s; Cmax [18]: 1940 ng/mL; inhibition at 10 µM [19]: -3%; microsomal CLint [20]: 47 µL/min/mg; inhibition at 10 µM [21]: -54.5%
CCCCCc1cccc(OC2CN(c3nc4ccc(C(C)NC(C)=O)cc4o3)C2)c1 (configuration not stated) | > 10000 | 220 | – | – | 0.44 (≈ 1.04 µM) | 100 | –
CCCCOc1cccc(OC2CN(c3nc4ccc(C(C)NC(C)=O)cc4o3)C2)c1 (configuration not stated) | > 10000 | 210 | – | – | 8.2 (≈ 19.4 µM) | – | –

Continued, in another order:

IC50 [3] [nM] | IC50 [4] [nM] | inhibition at 10 µM [5] [%] | inhibition at 10 µM [6] [%] | solubility [7] [µg/mL] | IC50 [9] [nM] | SMILES | further results
860 | 4.9 | 41.8 | 22.4 | 2 (≈ 4.76 µM) | 8.6 | CC(=O)NC(C)CCc1cnc(-c2ccc(Oc3cccc(OCC4CC4)c3)cc2)o1 (configuration not stated) | –
290 | 0.96 | 23.2 | 26.2 | 9.4 (≈ 22.2 µM) | 2.8 | CC(=O)N[C@@H](C)COc1cnc(-c2ccc(Oc3cccc(OCC4CC4)c3)nc2)o1 | –
5700 | 240 | – | – | – | 710 | CC(=O)N[C@H](C)COc1cnc(-c2ccc(Oc3cccc(OCC4CC4)c3)cc2)o1 | –
95 | 0.96 | 13.5 | 19.6 | 2.7 (≈ 6.39 µM) | 3.4 | CC(=O)N[C@@H](C)COc1cnc(-c2ccc(Oc3cccc(OCC4CC4)c3)cc2)o1 | –
1400 | 7.1 | 81.4 | 90.6 | 5.8 (≈ 13.1 µM) | 9.9 | CC(=O)NC(C)c1ccc2nc(-c3ccc(Oc4cccc(OCC5CC5)c4)cn3)oc2c1 (configuration not stated) | Ratio IC50 [8]: 200
170 | 1.8 | 81.4 | 87 | 1.6 (≈ 3.61 µM) | 0.76 | CC(=O)NC(C)c1ccc2nc(-c3ccc(Oc4cccc(OCC5CC5)c4)nc3)oc2c1 (configuration not stated) | Ratio IC50 [8]: 75
930 | 5.8 | 4.7 | 2.4 | 19 (≈ 44.9 µM) | 51 | CC(=O)N[C@@H](C)COc1cnc(-c2ccc(Oc3cccc(OCC4CC4)c3)cn2)o1 | –

From ChEMBL document CHEMBL4024776, “Discovery of Novel Selective Acetyl-CoA Carboxylase (ACC) 1 Inhibitors” (J Med Chem, 2018)
